From ChEMBL document CHEMBL1125357, “Gonadotropin-releasing hormone antagonists with N omega-triazolylornithine, -lysine, or -p-aminophenylalanine residues at positions 5 and 6” (J Med Chem, 1992)
Converted amounts (≈) assume the structure as drawn. “And” between values parts separate entries of the source, which are not always exact repeats. Equal values may be shown once. Starred links: 1 amine or outer side, 2 acyl side, 3 side chain; linkers in the order of their positions; H or OH if unused. Non-standard residues stand in square brackets, D forms with d. Residues, ends and D or L forms follow the SMILES beside them. *: point of attachment. Phe(4-NH(5-NH2triazol-3-yl)) = Nc1nc(Nc2ccc(C[C@H](N)C(=O)O)cc2)n[nH]1; dNva(5-oxo-5-(4-MeOPh)) = COc1ccc(C(=O)CC[C@@H](N)C(=O)O)cc1; X1 = Nc1nc(Nc2ccc(C[C@@H](N[*:1])C(=O)[*:2])cc2)n[nH]1; d(hArg(Et2)) = CCN=C(NCC)NCCCC[C@@H](N)C(=O)O; hArg(Et2) = CCN=C(NCC)NCCCC[C@H](N)C(=O)O; Triazol3yl(1,2,4-5-NH2) = Nc1nc(*)n[nH]1; dPhe(4-Cl) = N[C@H](Cc1ccc(Cl)cc1)C(=O)O; d2Nal = N[C@H](Cc1ccc2ccccc2c1)C(=O)O; Lys(iPr) = CC(C)NCCCC[C@H](N)C(=O)O; NMeY = CN[C@@H](Cc1ccc(O)cc1)C(=O)O; dCit = NC(=O)NCCC[C@@H](N)C(=O)O; d3Pal = N[C@H](Cc1cccnc1)C(=O)O; NMeL = CN[C@@H](CC(C)C)C(=O)O; Nicotinoyl = O=C(c1cccnc1)*; dOrn = NCCC[C@@H](N)C(=O)O; Orn = NCCC[C@H](N)C(=O)O

Experiments:
[1] = Retention time of the compound; assay type: ADME
Summary of the method: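 Peptide (0.5 mg/mL, 10 μL) was loaded in TEAP pH 7.0/CH3CN (76/24), acidified with H3PO4 where insoluble. Elution used a 30-48% CH3CN gradient over 30 min at 1.5 mL/min. Retention time is reported in minutes.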

Rattus norvegicus [2] = species: Rattus norvegicus; test: The compound was tested in vitro for the histamine release; assay type: functional; details: read-out: ED50 (the source's name)
Homo sapiens = species: Homo sapiens; test: In vitro antagonistic potency relative to Ac-delta-3-Pro1-(D)Fpa2-(D)Trp3,6]GnRH; assay type: functional
Summary of the method: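 Cultured rat pituitary cells. Peptides were scored for inhibition of GnRH-mediated LH secretion, and potency is expressed relative to the standard antagonist [Ac-Δ3-Pro1,DFpa2,DTrp3,6]GnRH (= 1.0).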

Rattus norvegicus [3] = species: Rattus norvegicus; test: Antiovulatory activity measured in rat; assay type: functional; set-up: unit: ug/rat
Summary of the method: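 Corbin–Beattie rat antiovulatory assay. Cycling female rats of 250-300 g were given a single sc injection of peptide at noon on proestrus. Vehicle was saline or 5% DMSO in saline (200 μL), or corn oil where flagged. Result is expressed as dose in μg/rat with the number of rats ovulating over the number treated.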

SMILES | RT [1] [min] | EC50 (Rattus norvegicus [2]) [µg/mL] | Potency (Homo sapiens) | AOA (Rattus norvegicus [3])
COc1ccc(C(=O)CC[C@@H](NC(=O)[C@H](CCCN=C(N)N)NC(=O)[C@H](CO)NC(=O)[C@@H](Cc2cccnc2)NC(=O)[C@@H](Cc2ccc(Cl)cc2)NC(=O)[C@@H](Cc2ccc3ccccc3c2)NC(C)=O)C(=O)N[C@@H](CC(C)C)C(=O)N[C@@H](CCCN=C(N)N)C(=O)N2CCC[C@H]2C(=O)N[C@H](C)C(N)=O)cc1 (Ac-[d2Nal][dPhe(4-Cl)][d3Pal]SR[dNva(5-oxo-5-(4-MeOPh))]LRP[dA]-NH2) | – | 1.8 (≈ 1.21 µM) | 1 | 0.5 and 1.5
CC(=O)N[C@H](Cc1ccc2ccccc2c1)C(=O)N[C@H](Cc1ccc(Cl)cc1)C(=O)N[C@H](Cc1cccnc1)C(=O)N[C@@H](CO)C(=O)N[C@@H](Cc1ccc(O)cc1)C(=O)N[C@H](CCCNC(N)=O)C(=O)N[C@@H](CC(C)C)C(=O)N[C@@H](CCCN=C(N)N)C(=O)N1CCC[C@H]1C(=O)N[C@H](C)C(N)=O (Ac-[d2Nal][dPhe(4-Cl)][d3Pal]SY[dCit]LRP[dA]-NH2) | – | 2.1 (≈ 1.47 µM) | 1.56 | 1 and 2
CC(=O)N[C@H](Cc1ccc2ccccc2c1)C(=O)N[C@H](Cc1ccc(Cl)cc1)C(=O)N[C@H](Cc1cccnc1)C(=O)N[C@@H](CO)C(=O)N[C@@H](Cc1ccc(O)cc1)C(=O)N[C@H](CCCNC(N)=O)C(=O)N[C@@H](CC(C)C)C(=O)N[C@@H](CCCNC(=N)N)C(=O)N1CCC[C@H]1C(=O)N[C@H](C)C(N)=O (Ac-[d2Nal][dPhe(4-Cl)][d3Pal]SY[dCit]LRP[dA]-NH2) | 10.1 | – | – | –
CC(=O)N[C@H](Cc1ccc2ccccc2c1)C(=O)N[C@H](Cc1ccc(Cl)cc1)C(=O)N[C@H](Cc1cccnc1)C(=O)N[C@@H](CO)C(=O)N[C@@H](CCCCNc1n[nH]c(N)n1)C(=O)N[C@H](CCCCNc1n[nH]c(N)n1)C(=O)N[C@@H](CC(C)C)C(=O)N[C@@H](CCCCNC(C)C)C(=O)N1CCC[C@H]1C(=O)NCC(N)=O | – | 66 (≈ 43.1 µM) | 0.12 | 1 and 2.5
CC(=O)N[C@H](Cc1ccc2ccccc2c1)C(=O)N[C@H](Cc1ccc(Cl)cc1)C(=O)N[C@H](Cc1cccnc1)C(=O)N[C@@H](CO)C(=O)N[C@@H](CCCN=C(N)N)C(=O)N[C@H](Cc1cccnc1)C(=O)N[C@@H](CC(C)C)C(=O)N[C@@H](CCCN=C(N)N)C(=O)N1CCC[C@H]1C(=O)N[C@H](C)C(N)=O | – | 2.9 (≈ 2.05 µM) | 0.91 | 0.5 and 1
CC(=O)N[C@H](Cc1ccc2ccccc2c1)C(=O)N[C@H](Cc1ccc(Cl)cc1)C(=O)N[C@H](Cc1cccnc1)C(=O)N[C@@H](CO)C(=O)N[C@@H](CCCCNC(=O)c1cccnc1)C(=O)N[C@H](CCCCNC(=O)c1cccnc1)C(=O)N[C@@H](CC(C)C)C(=O)N[C@@H](CCCCNC(C)C)C(=O)N1CCC[C@H]1C(=O)N[C@H](C)C(N)=O (Ac-[d2Nal][dPhe(4-Cl)][d3Pal]SK(Nicotinoyl)[dK](Nicotinoyl)L[Lys(iPr)]P[dA]-NH2) | – | > 300 | 0.66 | 1 and 1.5
CCN=C(NCC)NCCCC[C@H](NC(=O)[C@H](CC(C)C)NC(=O)[C@@H](CCCCNC(=NCC)NCC)NC(=O)[C@H](Cc1ccc(O)cc1)NC(=O)[C@H](CO)NC(=O)[C@@H](Cc1cccnc1)NC(=O)[C@@H](Cc1ccc(Cl)cc1)NC(=O)[C@@H](Cc1ccc2ccccc2c1)NC(C)=O)C(=O)N1CCC[C@H]1C(=O)N[C@H](C)C(N)=O (Ac-[d2Nal][dPhe(4-Cl)][d3Pal]SY[d(hArg(Et2))]L[hArg(Et2)]P[dA]-NH2) | – | 11 (≈ 7 µM) | 2.17 | 2.5
CC(=O)N[C@H](Cc1ccc2ccccc2c1)C(=O)N[C@H](Cc1ccc(Cl)cc1)C(=O)N[C@H](Cc1cccnc1)C(=O)N[C@@H](CO)C(=O)N(C)[C@@H](Cc1ccc(O)cc1)C(=O)N[C@H](CCCCNC(=O)c1cccnc1)C(=O)N[C@@H](CC(C)C)C(=O)N[C@@H](CCCCNC(C)C)C(=O)N1CCC[C@H]1C(=O)N[C@H](C)C(N)=O (Ac-[d2Nal][dPhe(4-Cl)][d3Pal]S[NMeY][dK](Nicotinoyl)L[Lys(iPr)]P[dA]-NH2) | – | 22 (≈ 14.3 µM) | 1.42 | –

Further lines, with some results ahead:

RT [1] [min] | EC50 (Rattus norvegicus [2]) [µg/mL] | SMILES | Potency (Homo sapiens) | AOA (Rattus norvegicus [3])
16.3 | – | CC(=O)N[C@H](Cc1ccc2ccccc2c1)C(=O)N[C@H](Cc1ccc(Cl)cc1)C(=O)N[C@H](Cc1cccnc1)C(=O)N[C@@H](CO)C(=O)N[C@@H](Cc1ccc(O)cc1)C(=O)N[C@H](Cc1cccnc1)C(=O)N[C@@H](CC(C)C)C(=O)N[C@@H](CCCCNC(C)C)C(=O)N1CCC[C@H]1C(=O)N[C@H](C)C(N)=O [listing 1 of 2 here] | – | –
– | 224 (≈ 139 µM) | CC(=O)N[C@H](Cc1ccc2ccccc2c1)C(=O)N[C@H](Cc1ccc(Cl)cc1)C(=O)N[C@H](Cc1cccnc1)C(=O)N[C@@H](CO)C(=O)N[C@@H](Cc1ccc(Nc2n[nH]c(N)n2)cc1)C(=O)N[C@H](Cc1ccc(Nc2n[nH]c(N)n2)cc1)C(=O)N[C@@H](CC(C)C)C(=O)N[C@@H](CCCCNC(C)C)C(=O)N1CCC[C@H]1C(=O)N[C@H](C)C(N)=O (Ac-[d2Nal][dPhe(4-Cl)][d3Pal]S[Phe(4-NH(5-NH2triazol-3-yl))][X1]L[Lys(iPr)]P[dA]-NH2) [listing 1 of 2 here] | 1.3 | 0.5 and 1
– | 28 (≈ 17.5 µM) | CC(=O)N[C@H](Cc1ccc2ccccc2c1)C(=O)N[C@H](Cc1ccc(Cl)cc1)C(=O)N[C@H](Cc1cccnc1)C(=O)N[C@@H](CO)C(=O)N[C@@H](Cc1ccc(Nc2n[nH]c(N)n2)cc1)C(=O)N[C@H](Cc1ccc(Nc2n[nH]c(N)n2)cc1)C(=O)N[C@@H](CC(C)C)C(=O)N[C@@H](CCCCNC(C)C)C(=O)N1CCC[C@H]1C(=O)NCC(N)=O (Ac-[d2Nal][dPhe(4-Cl)][d3Pal]S[Phe(4-NH(5-NH2triazol-3-yl))][X1]L[Lys(iPr)]PG-NH2) [listing 1 of 2 here] | 1 | 1
10.6 | – | CC(=O)N[C@H](Cc1ccc2ccccc2c1)C(=O)N[C@H](Cc1ccc(Cl)cc1)C(=O)N[C@H](Cc1cccnc1)C(=O)N[C@@H](CO)C(=O)N[C@@H](Cc1ccc(Nc2n[nH]c(N)n2)cc1)C(=O)N[C@H](Cc1ccc(Nc2n[nH]c(N)n2)cc1)C(=O)N(C)[C@@H](CC(C)C)C(=O)N[C@@H](CCCCNC(C)C)C(=O)N1CCC[C@H]1C(=O)N[C@H](C)C(N)=O (Ac-[d2Nal][dPhe(4-Cl)][d3Pal]S[Phe(4-NH(5-NH2triazol-3-yl))][X1][NMeL][Lys(iPr)]P[dA]-NH2) [listing 1 of 2 here] | – | –
– | 34 (≈ 20.9 µM) | CC(=O)N[C@H](Cc1ccc2ccccc2c1)C(=O)N[C@H](Cc1ccc(Cl)cc1)C(=O)N[C@H](Cc1cccnc1)C(=O)N[C@@H](CO)C(=O)N[C@@H](Cc1ccc(Nc2n[nH]c(N)n2)cc1)C(=O)N[C@H](Cc1ccc(Nc2n[nH]c(N)n2)cc1)C(=O)N(C)[C@@H](CC(C)C)C(=O)N[C@@H](CCCCNC(C)C)C(=O)N1CCC[C@H]1C(=O)N[C@H](C)C(N)=O (Ac-[d2Nal][dPhe(4-Cl)][d3Pal]S[Phe(4-NH(5-NH2triazol-3-yl))][X1][NMeL][Lys(iPr)]P[dA]-NH2) [listing 2 of 2 here] | 1.6 | 0.5 and 1
– | 34 (≈ 23.7 µM) | CC(=O)N[C@H](Cc1ccc2ccccc2c1)C(=O)N[C@H](Cc1ccc(Cl)cc1)C(=O)N[C@H](Cc1cccnc1)C(=O)N[C@@H](CO)C(=O)N[C@@H](Cc1ccc(O)cc1)C(=O)N[C@H](Cc1cccnc1)C(=O)N[C@@H](CC(C)C)C(=O)N[C@@H](CCCCNC(C)C)C(=O)N1CCC[C@H]1C(=O)N[C@H](C)C(N)=O [listing 2 of 2 here] | 1.3 | 1 and 2.5
8.45 | – | CC(=O)N[C@H](Cc1ccc2ccccc2c1)C(=O)N[C@H](Cc1ccc(Cl)cc1)C(=O)N[C@H](Cc1cccnc1)C(=O)N[C@@H](CO)C(=O)N[C@@H](Cc1ccc(Nc2n[nH]c(N)n2)cc1)C(=O)N[C@H](Cc1ccc(Nc2n[nH]c(N)n2)cc1)C(=O)N[C@@H](CC(C)C)C(=O)N[C@@H](CCCCNC(C)C)C(=O)N1CCC[C@H]1C(=O)NCC(N)=O (Ac-[d2Nal][dPhe(4-Cl)][d3Pal]S[Phe(4-NH(5-NH2triazol-3-yl))][X1]L[Lys(iPr)]PG-NH2) [listing 2 of 2 here] | – | –
– | 158 (≈ 104 µM) | CC(=O)N[C@H](Cc1ccc2ccccc2c1)C(=O)N[C@H](Cc1ccc(Cl)cc1)C(=O)N[C@H](Cc1cccnc1)C(=O)N[C@@H](CO)C(=O)N[C@@H](CCCNc1n[nH]c(N)n1)C(=O)N[C@H](CCCNc1n[nH]c(N)n1)C(=O)N[C@@H](CC(C)C)C(=O)N[C@@H](CCCCNC(C)C)C(=O)N1CCC[C@H]1C(=O)N[C@H](C)C(N)=O (Ac-[d2Nal][dPhe(4-Cl)][d3Pal]S[Orn](Triazol3yl(1,2,4-5-NH2))[dOrn](Triazol3yl(1,2,4-5-NH2))L[Lys(iPr)]P[dA]-NH2) | 0.2 | 2
– | 139 (≈ 90 µM) | CC(=O)N[C@H](Cc1ccc2ccccc2c1)C(=O)N[C@H](Cc1ccc(Cl)cc1)C(=O)N[C@H](Cc1cccnc1)C(=O)N[C@@H](CO)C(=O)N[C@@H](CCCCNc1n[nH]c(N)n1)C(=O)N[C@H](CCCCNc1n[nH]c(N)n1)C(=O)N[C@@H](CC(C)C)C(=O)N[C@@H](CCCCNC(C)C)C(=O)N1CCC[C@H]1C(=O)N[C@H](C)C(N)=O (Ac-[d2Nal][dPhe(4-Cl)][d3Pal]SK(Triazol3yl(1,2,4-5-NH2))[dK](Triazol3yl(1,2,4-5-NH2))L[Lys(iPr)]P[dA]-NH2) | 0.23 | 2
9 | – | CC(=O)N[C@H](Cc1ccc2ccccc2c1)C(=O)N[C@H](Cc1ccc(Cl)cc1)C(=O)N[C@H](Cc1cccnc1)C(=O)N[C@@H](CO)C(=O)N[C@@H](Cc1ccc(Nc2n[nH]c(N)n2)cc1)C(=O)N[C@H](Cc1ccc(Nc2n[nH]c(N)n2)cc1)C(=O)N[C@@H](CC(C)C)C(=O)N[C@@H](CCCCNC(C)C)C(=O)N1CCC[C@H]1C(=O)N[C@H](C)C(N)=O (Ac-[d2Nal][dPhe(4-Cl)][d3Pal]S[Phe(4-NH(5-NH2triazol-3-yl))][X1]L[Lys(iPr)]P[dA]-NH2) [listing 2 of 2 here] | – | –
